The subject of series [1] is Liver microsome. The series can be described thus: Effect on mitochondrial transmembrane potential in Wistar Han rat liver mitochondria energized with succinate assessed as mitochondrial transmembrane electropotential at 0.333 ug/mg of protein (reference value: 220.6 +/- 2.5 mV). The class given is functional.
Series [2] has as its system Liver microsome. The series can be described thus: Effect on mitochondrial transmembrane potential in Wistar Han rat liver mitochondria energized with succinate assessed as ADP depolarization at 0.667 ug/mg of protein (reference value: 34.6 +/- 1.9 mV). The class given is functional.
The test system of series [3] is Liver microsome. The series can be described thus: Effect on mitochondrial transmembrane potential in Wistar Han rat liver mitochondria energized with succinate assessed as time duration of lag phase at 0.333 ug/mg of protein Rvb = 46.7 +/- 3.9 sec). It is filed as functional. The gist of the method: (§1)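 Isolated male Wistar rat liver mitochondria (1.5 mg protein) in 125 mM sucrose, 65 mM KCl, 5 mM KH2PO4, 2.5 mM MgCl2, 5 mM HEPES pH 7.4, 30°C, with 3 μM TPP+. Compound added for 1 min, then 10 mM succinate plus 3 μM rotenone. State 3 started with ADP (83.3 nmol/mg protein). ΔΨ read with a TPP+-selective electrode and calculated by the Kamo equation without binding correction.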

For series [4], the system named is Liver microsome. Kind of series: Reduction in ADP-induced mitochondrial transmembrane electropotential in Wistar Han rat liver mitochondria energized with succinate at >0.3 ug/mg of protein. It is filed as functional.
The subject of series [5] is Liver microsome. The series can be described thus: Effect on mitochondrial transmembrane potential in Wistar Han rat liver mitochondria energized with succinate assessed as mitochondrial transmembrane electropotential at 0.667 ug/mg of protein (reference value: 220.6 +/- 2.5 mV). The class given is functional. In outline:
as §1

Series [6] concerns Liver microsome. The series can be described thus: Effect on mitochondrial transmembrane potential in Wistar Han rat liver mitochondria energized with succinate assessed as ADP depolarization at 0.067 ug/mg of protein (reference value: 23.9 +/- 3.3 mV). The class given is functional.
Series [7] deals with Liver microsome. Kind of series: Effect on mitochondrial transmembrane potential in Wistar Han rat liver mitochondria energized with succinate assessed as mitochondrial transmembrane electropotential at 1.333 ug/mg of protein (reference value: 198.0 +/- 5.6 mV). The class given is functional. In outline: as §1
The subject of series [8] is Liver microsome. Kind of series: Effect on mitochondrial transmembrane potential in Wistar Han rat liver mitochondria energized with succinate assessed as mitochondrial transmembrane electropotential at 0.667 ug/mg of protein (reference value: 198.0 +/- 5.6 mV). It is filed as functional.
The test system of series [9] is Liver microsome. The series can be described thus: Effect on mitochondrial transmembrane potential in Wistar Han rat liver mitochondria energized with succinate assessed as mitochondrial transmembrane electropotential at 0.06 ug/mg of protein (reference value: 198.0 +/- 5.6 mV). The class given is functional.
The subject of another series is Hs-578T. Kind of series: Cytotoxicity against human Hs578T cells at 0.125 to 2 ug/ml incubated for 6 hrs folowed by drug wash out and fresh medium addition and measured 3 days after wash out. The class given is functional, cell-based.
Series [10] relates to Liver microsome. The series can be described thus: Effect on mitochondrial transmembrane potential in Wistar Han rat liver mitochondria energized with succinate assessed as time duration of lag phase at 0.133 ug/mg of protein (reference value: 40.5 +/- 4.5 sec). The class given is functional. In outline:
as §1

For series [11], the system named is Liver microsome. The series can be described thus: Effect on mitochondrial transmembrane potential in Wistar Han rat liver mitochondria energized with succinate assessed as ADP depolarization at 0.133 ug/mg of protein (reference value: 23.9 +/- 3.3 mV). The class given is functional.
In series [12] the test system is Liver microsome. The series can be described thus: Effect on mitochondrial transmembrane potential in Wistar Han rat liver mitochondria energized with succinate assessed as mitochondrial transmembrane electropotential at 0.06 ug/mg of protein (reference value: 204.2 +/- 5.6 mV). The class given is functional.
In series [13] the test system is Liver microsome. The series can be described thus: Effect on mitochondrial transmembrane potential in Wistar Han rat liver mitochondria energized with succinate assessed as time duration of lag phase at 0.667 ug/mg of protein (reference value: 33.0 +/- 4.6 sec). The class given is functional. The gist of the method:
as §1

For series [14], the system named is Liver microsome. Kind of series: Effect on mitochondrial transmembrane potential in Wistar Han rat liver mitochondria energized with succinate assessed as mitochondrial transmembrane electropotential at 0.133 ug/mg of protein (reference value: 204.2 +/- 5.6 mV). It is filed as functional.
For series [15], the system named is Liver microsome. The series can be described thus: Effect on mitochondrial transmembrane potential in Wistar Han rat liver mitochondria energized with succinate assessed as mitochondrial transmembrane electropotential at 1.333 ug/mg of protein (reference value: 204.2 +/- 5.6 mV). It is filed as functional. In outline: as §1
Series [16] can be described thus: Induction of apoptosis in human MCF12A cells assessed as distribution of mitochondrial polarization and morphology at 0.25 ug/ml after 6 hrs by confocal microscopy. It is filed as cell-based. As to conditions: mcf-12a. The gist of the method:
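Cells were seeded on glass coverslips and left to attach for 24 h. They were then exposed to vehicle or 0.25 μg/ml compound for 6 h. For the last 30 min they were loaded with 100 nM TMRM in saline buffer with 15 mM glucose, and the probe was kept present during imaging. Mitochondrial polarization and morphology were imaged by fluorescence microscopy, and the TMRM fluorescence standard deviation was quantified. Four independent preparations, mean ± SEM.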

Another series has as its system MDA-MB-231. Kind of series: Cytotoxicity against human MDA-MB-231 cells at 0.125 to 2 ug/ml after 1 to 5 days by sulforhodamine B assay. It is filed as functional, cell-based. In outline: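 Sulforhodamine B growth assay in high-glucose DMEM with 10% FBS. Cancer cells seeded at 1×10^4 cells/ml; compound (0.125–2 μg/ml) added 24 h after seeding and left for 1, 3 or 5 days. Cells fixed, total mass stained. Expressed as % of untreated cells at the same time point. Mean ± SEM, five independent experiments.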

The test system of series [17] is Liver microsome. Kind of series: Effect on mitochondrial transmembrane potential in Wistar Han rat liver mitochondria energized with succinate assessed as mitochondrial transmembrane electropotential at 0.333 ug/mg of protein (reference value: 204.2 +/- 5.6 mV). It is filed as functional.
For series [18], the system named is Liver microsome. The series can be described thus: Effect on mitochondrial transmembrane potential in Wistar Han rat liver mitochondria energized with succinate assessed as time duration of lag phase at 1.333 ug/mg of protein (reference value: 33.0 +/- 4.6 sec). It is filed as functional. The gist of the method: as §1
For series [19], the system named is Liver microsome. Kind of series: Effect on mitochondrial transmembrane potential in Wistar Han rat liver mitochondria energized with succinate assessed as time duration of lag phase at 0.067 ug/mg of protein (reference value: 33.0 +/- 4.6 sec). The class given is functional. The gist of the method:
as §1

Series [20] deals with Liver microsome. Kind of series: Effect on mitochondrial transmembrane potential in Wistar Han rat liver mitochondria energized with succinate assessed as mitochondrial transmembrane electropotential at 1.333 ug/mg of protein (reference value: 216.0 +/- 7.4 mV). The class given is functional. In outline: as §1
For series [21], the system named is Liver microsome. Kind of series: Effect on mitochondrial transmembrane potential in Wistar Han rat liver mitochondria energized with succinate assessed as time duration of lag phase at 0.667 ug/mg of protein (reference value: 82.8 +/- 23.5 sec). The class given is functional. In outline: as §1
Series [22] deals with Liver microsome. The series can be described thus: Effect on mitochondrial transmembrane potential in Wistar Han rat liver mitochondria energized with succinate assessed as time duration of lag phase at 0.133 ug/mg of protein (reference value: 82.8 +/- 23.5 sec). It is filed as functional. The gist of the method: as §1
Series [23] deals with Liver microsome. The series can be described thus: Effect on mitochondrial transmembrane potential in Wistar Han rat liver mitochondria energized with succinate assessed as mitochondrial transmembrane electropotential at 0.667 ug/mg of protein (reference value: 216.0 +/- 7.4 mV). The class given is functional. The gist of the method: as §1
The subject of series [24] is Liver microsome. Kind of series: Effect on mitochondrial transmembrane potential in Wistar Han rat liver mitochondria energized with succinate assessed as time duration of lag phase at 1.333 ug/mg of protein (reference value: 82.8 +/- 23.5 sec). The class given is functional. The gist of the method:
as §1

The structures appear in SMILES notation. Calls of active or inactive are those of the source. No cut-off for these calls is given here.

As to `C=C(C)[C@@H]1CC[C@]2(COC(=O)C[N+](C)(C)C(C)C)CC[C@]3(C)[C@H](CC[C@@H]4[C@@]5(C)CC[C@H](OC(=O)C[N+](C)(C)C(C)C)C(C)(C)[C@@H]5CC[C@]43C)[C@@H]12.[Cl-].[Cl-]`, the figures for the Activity in the series on Liver microsome [1], in the series on Liver microsome [2] and with Liver microsome [5] were 213 mV, 21.9 mV and 211 mV, respectively. Moreover, the TIME with Liver microsome [3] was 0.0129 h. The inhibition result in the series with Liver microsome [4] was “Active”.
Turning to `C=C(C)[C@@H]1CC[C@]2(COC(=O)C(CC)[n+]3ccc(N(C)C)cc3)CC[C@]3(C)[C@H](CC[C@@H]4[C@@]5(C)CC[C@H](OC(=O)C(CC)[n+]6ccc(N(C)C)cc6)C(C)(C)[C@@H]5CC[C@]43C)[C@@H]12` (stereo partly specified), the Activity in the series with Liver microsome [6] was 22.3 mV; with Liver microsome [7], 190 mV; in the series on Liver microsome [8], 193 mV; with Liver microsome [9], 198 mV; with Liver microsome [11], 23.2 mV. Besides, the inhibition entry with Hs-578T is “Active”. The TIME in the series with Liver microsome [10] amounted to 0.0122 h.
For `C=C(C)[C@@H]1CC[C@]2(COC(=O)CC[n+]3ccc(N(C)C)cc3)CC[C@]3(C)[C@H](CC[C@@H]4[C@@]5(C)CC[C@H](OC(=O)CC[n+]6ccc(N(C)C)cc6)C(C)(C)[C@@H]5CC[C@]43C)[C@@H]12.[Cl-].[Cl-]`, the Activity with Liver microsome [12] was 206 mV; in the series on Liver microsome [14] it was 206 mV; in the series on Liver microsome [15], 199 mV; in series [16] it was “Non-toxic”; in the series with Liver microsome [17], 204 mV. The TIME in the series on Liver microsome [13] was 0.00894 h; in the series on Liver microsome [18], 0.00983 h; in the series with Liver microsome [19], 0.009 h. The inhibition entry in the series with MDA-MB-231 was “Active”.
As to `C=C(C)[C@@H]1CC[C@]2(COC(=O)C[n+]3ccc(N(C)C)cc3)CC[C@]3(C)[C@H](CC[C@@H]4[C@@]5(C)CC[C@H](OC(=O)C[n+]6ccc(N(C)C)cc6)C(C)(C)[C@@H]5CC[C@]43C)[C@@H]12.[Cl-].[Cl-]`, the Activity was 201 mV in the series with Liver microsome [20] and 206 mV in the series on Liver microsome [23]. In addition, the figures for the TIME in the series with Liver microsome [21], with Liver microsome [22] and with Liver microsome [24] were 0.026 h, 0.0233 h and 0.033 h, respectively.

Values taken from ChEMBL document CHEMBL3351723, “New derivatives of lupane triterpenoids disturb breast cancer mitochondria and induce cell death” (Bioorg Med Chem, 2014).
